We go through 13 molecules from PubChem BioAssay.

Assay [1] can be described thus: inhibitors of TNFa-induced NFkB p65 translocation, primary screen, imaging, HUVEC, MLSMR starter and 10KST1 sets (AID 438).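 For inhibition: signal is the nuclear over cytoplasmic p65 intensity ratio per well.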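 Note: compound added about 3h40 before a 20 min TNFalpha stimulation.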 Particulars: HUVEC TNFa-induced p65 nuclear translocation; cell count: measured here: nuclei count (cytotoxicity indicator), at 2.08 µM; inhibition: at 2 µM, stronger effect = higher value, 0% TNFa-plus-vehicle, 100% no-TNFa wells.
A short description of assay [2]: inhibitors of E-selectin induction by TNFa, primary screen, imaging, HUVEC, immunofluorescence, MLSMR starter and 10KST1 sets (AID 487;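 active = visually confirmed hit in the image check and inhibition above 20%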;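 for inhibition: signal is fraction of cell area covered by stained E-selectin grains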;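 for nuclei count: 100% = median nuclei count of all wells on the same plate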). Particulars: HUVEC TNFalpha-induced E-selectin immunofluorescence imaging, at 2 µM; inhibition: stronger effect = higher value; nuclei count: measured here: cell number, toxicity.
A short description of assay [3]: DUSP6 inhibitors restoring Erk phosphorylation by chemical complementation, primary imaging in DUSP6-transfected HeLa (AID 609;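 active = compounds giving at least 50% inhibition in the cell-based MKP-3 phosphatase rescue imaging test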;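 for inhibition: phospho-Erk level distribution per well compared with pooled transfected vehicle control wells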). As to conditions: HeLa MKP-3 transfected, phospho-Erk imaging KS statistic, at 10 µM, cells stimulated with TPA for 15 min.
For assay [4], the target named is Dual specificity protein phosphatase 6 (Homo sapiens) (UniProt Q16828). Described as above. Particulars: HeLa MKP-3 transfected, phospho-Erk imaging KS statistic; at 10 µM; stronger effect = higher value; cells stimulated with TPA for 15 min.
Dual specificity protein phosphatase 6 (Homo sapiens), sequence (Q16828 whole entry, looked up): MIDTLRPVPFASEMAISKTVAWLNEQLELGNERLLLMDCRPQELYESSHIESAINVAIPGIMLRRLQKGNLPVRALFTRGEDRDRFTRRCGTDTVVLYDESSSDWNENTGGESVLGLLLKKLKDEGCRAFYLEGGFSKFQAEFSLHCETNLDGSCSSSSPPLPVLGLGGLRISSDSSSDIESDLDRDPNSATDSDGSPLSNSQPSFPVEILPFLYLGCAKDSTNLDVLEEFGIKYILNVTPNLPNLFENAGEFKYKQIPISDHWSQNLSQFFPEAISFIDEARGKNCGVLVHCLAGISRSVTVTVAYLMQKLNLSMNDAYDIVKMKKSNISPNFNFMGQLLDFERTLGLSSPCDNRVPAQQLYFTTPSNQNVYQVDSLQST
In assay [5] the target is Voltage-gated potassium channel subunit beta-2 (Rattus norvegicus) (UniProt P62483). The assay is described as follows: KvBeta enzyme negative modulators, primary screen, biochemical, NADPH fluorescence (AID 622;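 active = fluorescence slope higher than the sample average by over 3 SD, cut at about -0.22 in these data, passing the limit was not always enough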;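 note: slope of raw intensity against log time taken from 70 to 1610 s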). Particulars: recombinant KvBeta, 4-cyanobenzaldehyde reduction, at 10 µM, stronger effect = higher value.
Voltage-gated potassium channel subunit beta-2 (Rattus norvegicus), sequence (P62483 whole entry, looked up): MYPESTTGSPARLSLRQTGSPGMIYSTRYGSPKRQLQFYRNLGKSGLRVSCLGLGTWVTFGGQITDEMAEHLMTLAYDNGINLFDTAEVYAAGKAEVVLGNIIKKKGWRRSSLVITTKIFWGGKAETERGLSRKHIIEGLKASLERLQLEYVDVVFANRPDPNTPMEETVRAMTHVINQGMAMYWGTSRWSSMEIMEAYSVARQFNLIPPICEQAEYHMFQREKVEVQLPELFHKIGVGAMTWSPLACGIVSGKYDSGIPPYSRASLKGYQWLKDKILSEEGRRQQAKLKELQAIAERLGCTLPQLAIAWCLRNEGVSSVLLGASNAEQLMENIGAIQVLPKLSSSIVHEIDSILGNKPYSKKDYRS
Assay [6] has the same target. The assay is described as follows: KvBeta positive modulators, primary screen, biochemical, NADPH fluorescence (AID 623;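 active = NADPH fluorescence slope more negative than the mean of all samples by about 3 SD, 99.7% confidence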;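 note: fluorescence intensity change per second fitted from 20 to 320 s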). As to conditions: Recombinant KvBeta, NADPH fluorescence decrease slope, 10 min; at 10 µM; stronger effect = lower value.
Assay [7] addresses Alpha-2C adrenergic receptor (Homo sapiens) (UniProt P18825). The assay is described as follows: modulators of alpha2C/GIRK thallium flux, primary screen, cell-based, HEK293 alpha2C/GIRK1/2 (AID 624;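 active = fluorescence slope after compound addition differing from the mean of all screened samples at 99.7% confidence, in either direction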;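 note: slope of fluorescence ratio to pre-addition baseline per second over 15 to 24 s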). Particulars: thallium flux BTC fluorescence, at 10 µM, actives lie on both sides.
Assay [8] in a line: inhibitors of larval lipid processing in zebrafish, primary screen, whole organism, PED6 fluorescence, gall bladder and intestine (AID 686;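 active = a full or partial loss of lipid-probe fluorescence in the fish gall bladder, intestine or both, judged by eye; inactive = no fluorescence loss, or compound toxic to the fish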;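 note: larvae 5 to 7 days old with five fish per well; signal comes from phospholipase A2 cleavage of quenched PED6 carried via bile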). Particulars: Zebrafish larvae PED6 lipid processing, fluorescence scoring; screened at 20 µM (by protocol). An outline of the steps: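 system = live zebrafish larvae aged 5-7 days, whole organism | probe or stimulus = ingested quenched lipid PED6 at 100 nM | doses = 20 µM single dose | timing = overnight exposure | detection = fluorescence microscopy with visual scoring of gall bladder and intestine | read-out = visual per-well fluorescence inhibition score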

The nature of assay [9]: inhibitors of Chlamydomonas gravitaxis, primary screen, whole organism, Chlamydomonas reinhardtii, WT vs cilia-less mutant, absorbance, 96-well (AID 463189;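 active = inhibition at or above 50% relative to wild type and mutant plate controls; inactive = inhibition below 50%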;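 note: 0% = wild type cc124 cells in DMSO and 100% = ciliumless bld1 mutant cells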). As to conditions: OD600 absorbance, 2 days, at 10 µM, stronger effect = higher value.
Where [10] appears, read: measured here: cell density z-score.
Where [11] appears, read: measured here: nuclear c-Myc green intensity z-score.
Setting [12] is: measured here: nuclear pErk red intensity z-score, stronger effect = higher value.

Activity calls are given as the source filed them.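 Rule for the calls, unless noted: active = inhibition above 20% together with a positive visual image hit; inconclusive = visual image hit but inhibition not above 20%; inactive = no visual image hit.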

The term inhibition denotes the relative decrease from the control value, in per cent.

Alpha-2C adrenergic receptor (Homo sapiens), sequence (P18825 whole entry, looked up): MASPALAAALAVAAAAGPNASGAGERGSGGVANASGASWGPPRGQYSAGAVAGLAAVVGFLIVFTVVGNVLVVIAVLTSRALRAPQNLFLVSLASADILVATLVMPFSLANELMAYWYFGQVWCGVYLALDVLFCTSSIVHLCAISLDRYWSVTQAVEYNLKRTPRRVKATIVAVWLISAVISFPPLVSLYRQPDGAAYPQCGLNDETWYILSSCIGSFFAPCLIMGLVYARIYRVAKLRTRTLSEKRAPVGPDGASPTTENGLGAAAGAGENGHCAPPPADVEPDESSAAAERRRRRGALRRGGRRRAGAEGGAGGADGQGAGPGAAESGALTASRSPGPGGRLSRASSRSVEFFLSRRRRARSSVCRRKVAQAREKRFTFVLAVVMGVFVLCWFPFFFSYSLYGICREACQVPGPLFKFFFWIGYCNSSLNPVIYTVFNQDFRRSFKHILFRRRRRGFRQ

As for `O=C(Nc1ncn[nH]1)c1c(Cl)ccc(Cl)c1Cl`, the cell count in [1] came to 597. Besides, the inhibition was -1.6% (inactive) in assay [1], 20% (inactive) in assay [2], -15% (inactive) in assay [4] and 0.721% (inactive) in assay [9]. This molecule also yielded a nuclei count in assay [2] of 162%. For the same molecule, the z-score in assay [3] (setting [10]) is -1.37; in assay [3] (setting [11]) it was 0.992; in assay [3] (setting [12]), 0.69. The fluorescence slope in [5] was -0.362 (inactive). The NADPH fluorescence slope in assay [6] was -8.7e-06 (inactive). For the same molecule, the slope in assay [7] is 0.00528 (inactive). In assay [8], the result was inactive.

Consider `CCOCCN(C(=O)COC)c1cccc(OC)c1`, for which the cell count in assay [1] amounted to 368. Moreover, the inhibition in assay [1] was 4.6% (inactive); in assay [2], 19.2% (inactive); in assay [4], -5.62% (inactive); in assay [9] it was -16.2% (inactive). In [2], this molecule gave a nuclei count of 124%. Also, the z-score in assay [3] (setting [10]) is 0.00474; in [3] (setting [11]) it was 0.972; in assay [3] (setting [12]) it was 0.0482. For the same molecule, the fluorescence slope in assay [5] was -0.321 (inactive). The NADPH fluorescence slope in assay [6] was 1.5e-05 (inactive). The slope in [7] is 0.00531 (inactive). In addition, the molecule was classed as inactive in assay [8].

Turning to `Cc1cc(=O)[nH]c(SCC(=O)c2ccccc2)c1C#N`, in assay [1], the cell count was found to be 391. Further, the inhibition in assay [1] was -0.9% (inactive); in [2], 1.9% (inactive); in assay [4] it was 13.4% (inactive); in assay [9], -2.65% (inactive). In assay [2], this molecule came in with a nuclei count of 168%. Besides, the z-score in assay [3] (setting [10]) is 2.74; in assay [3] (setting [11]), -1.01; in assay [3] (setting [12]), -0.58. The fluorescence slope in assay [5] was -0.41 (inactive). Also, in [6], the NADPH fluorescence slope is -0.000133 (inactive). In addition, in assay [7], the slope is 0.00479 (inactive). Besides, the result in assay [8] was inactive.

As for `N#Cc1c(N)nc(SCC(=O)NCCc2ccccc2)c(C#N)c1-c1cccs1`, the cell count in assay [1] was 441. The inhibition in assay [1] was 3.4% (inactive); in assay [2], 19.3% (inactive); in [4], 7.83% (inactive); in assay [9], -7.92% (inactive). The nuclei count in [2] is 62.6%. For the same molecule, the z-score in assay [3] (setting [10]) was -1.05; in assay [3] (setting [11]), -0.516; in [3] (setting [12]) it was 1.34. Further, the fluorescence slope in assay [5] is -0.418 (inactive). In [6], the NADPH fluorescence slope is -1.6e-05 (inactive). Further, the slope in assay [7] is 0.00734 (inactive). The result in assay [8] was inactive.

Consider `COc1cc(OC)cc(C(=O)N2CCC(N3CCCCCC3)CC2)c1`, for which the cell count in assay [1] turned out to be 372. In addition, the inhibition was -26.6% (inactive) in assay [1], -111% (inactive) in [2], 32.7% (inactive) in assay [4] and 29.1% (inactive) in [9]. In assay [2], this molecule gave a nuclei count of 132%. Moreover, the results for the z-score in [3] (setting [10]), in assay [3] (setting [11]) and in assay [3] (setting [12]) were 2.06, -1.95 and -0.585, respectively. In addition, the fluorescence slope in [5] was -0.337 (inactive). Further, the NADPH fluorescence slope in [6] is -2.1e-05 (inactive). The slope in [7] is 0.00559 (inactive). Also, the outcome in assay [8] is “inactive; toxic”.

For the molecule `O=C(CNC1=NCCC1)c1ccc2c(c1)OCCO2`, the cell count in [1] was 488. The inhibition was -10.2% (inactive) in [1], -73% (inactive) in [2], 28.6% (inactive) in assay [4] and -8.59% (inactive) in assay [9]. In addition, the nuclei count in assay [2] came to 161%. Also, the values for the z-score in [3] (setting [10]), in assay [3] (setting [11]) and in [3] (setting [12]) were -0.692, -1.12 and -0.547, respectively. Moreover, the fluorescence slope in assay [5] was -0.485 (inactive). In assay [6], the NADPH fluorescence slope is -0.000113 (inactive). The slope in assay [7] was 0.006 (inactive). The outcome in assay [8] was inactive.

Take `Cc1cc(=O)oc(C)c1C(=O)NCCN1CCOCC1`: in [1], the cell count is 476. Moreover, the inhibition was -0.5% (inactive) in assay [1], -10.6% (inactive) in assay [2], -1.75% (inactive) in assay [4] and 21.9% (inactive) in [9]. In assay [2], this molecule came in with a nuclei count of 92.4%. Further, the z-score in assay [3] (setting [10]) was -0.82; in assay [3] (setting [11]) it was 0.575; in assay [3] (setting [12]) it was 1.34. Moreover, the fluorescence slope in assay [5] was -0.491 (inactive). Further, the NADPH fluorescence slope in assay [6] was -1.8e-05 (inactive). The slope in [7] is 0.00592 (inactive). In addition, the result in assay [8] was inactive.

For `CC/C(=N\O)c1ccc(OC)c(OC)c1`, the cell count in assay [1] came out at 328. Further, the inhibition in assay [1] is -13.3% (inactive); in [2], -106% (inactive); in [4], 1.75% (inactive); in [9] it was 13.3% (inactive). In [2], this molecule showed a nuclei count of 159%. For the same molecule, the z-score in assay [3] (setting [10]) is -0.778; in [3] (setting [11]), -1.02; in [3] (setting [12]), 1.01. The fluorescence slope in assay [5] was -0.423 (inactive). The NADPH fluorescence slope in assay [6] is -0.000183 (inactive). Besides, the slope in assay [7] is 0.00545 (inactive). The molecule was called inactive in assay [8].

Regarding `CCCOC(=O)CSC1=C(C#N)C(c2ccccc2OC)C(C#N)C(=O)N1` (centres undefined), the cell count in [1] was 496. Further, the inhibition in assay [1] was -3.9% (inactive); in [2] it was -60% (inactive); in assay [4], -2.07% (inactive); in assay [9], -12.6% (inactive). Moreover, the nuclei count in assay [2] was 136%. The z-score in assay [3] (setting [10]) is -0.969; in assay [3] (setting [11]), 0.676; in assay [3] (setting [12]) it was 0.273. For the same molecule, in [5], the fluorescence slope was -0.5 (inactive). In assay [6], the NADPH fluorescence slope was -7.4e-05 (inactive). For the same molecule, the slope in [7] was 0.00543 (inactive). Besides, the result in assay [8] was inactive.

Consider `CCCSc1nnc2n(-c3ccccc3OC)c(=O)c3c4c(sc3n12)CCC4`, for which the cell count in assay [1] is 523. Also, the inhibition was -14.8% (inactive) in assay [1], -63.5% (inactive) in assay [2], 7.73% (inactive) in assay [4] and 11.2% (inactive) in assay [9]. For the same molecule, the nuclei count in assay [2] was 171%. Further, the z-score in assay [3] (setting [10]) was 1.08; in assay [3] (setting [11]), -1.06; in assay [3] (setting [12]), -0.347. Also, the fluorescence slope in assay [5] is -0.358 (inactive). The NADPH fluorescence slope in assay [6] is -3.5e-05 (inactive). Moreover, the slope in assay [7] is 0.00552 (inactive). In assay [8], the call was inactive.

For `c1ccc(Cc2nn[nH]n2)cc1`, the cell count in assay [1] is 659. The inhibition in [1] was -11% (inactive); in [2], 49.2% (inactive); in assay [4] it was -3.95% (inactive); in assay [9] it was -10.1% (inactive). In [2], this molecule came in with a nuclei count of 144%. The z-score in [3] (setting [10]) was -1.16; in assay [3] (setting [11]), 0.713; in [3] (setting [12]) it was 1.02. For the same molecule, in [5], the fluorescence slope was -0.426 (inactive). Further, the NADPH fluorescence slope in assay [6] is -5.4e-05 (inactive). The slope in [7] is 0.00705 (inactive). For the same molecule, the outcome in [8] was inactive.

Regarding `CCOc1ccc(Br)cc1CC(=O)O`, the cell count in [1] was found to be 280. Further, the inhibition in assay [1] was -20.4% (inactive); in assay [2] it was -108% (inactive); in [4], 14% (inactive); in assay [9] it was -8.79% (inactive). Further, the nuclei count in assay [2] is 90.5%. Besides, the values for the z-score in [3] (setting [10]), in assay [3] (setting [11]) and in assay [3] (setting [12]) were -0.00622, -0.788 and -0.945, respectively. In [5], the fluorescence slope was -0.486 (inactive). Also, the NADPH fluorescence slope in assay [6] was -0.000116 (inactive). Further, in assay [7], the slope is 0.00651 (inactive). The molecule was classed as inactive in [8].

As for `COc1cccc(C2/C(=C(\O)c3ccc4c(c3)OCCO4)C(=O)C(=O)N2CCN(C)C)c1` (centres undefined), the cell count in assay [1] amounted to 509. Besides, the inhibition in assay [1] was -0.6% (inactive); in assay [2] it was -108% (inactive); in assay [4], 17.5% (inactive); in [9], -11.2% (inactive). The same molecule came in with a nuclei count in [2] of 138%. The z-score in assay [3] (setting [10]) is 1; in assay [3] (setting [11]), -0.131; in assay [3] (setting [12]), -0.387. For the same molecule, the fluorescence slope in assay [5] was -0.546 (inactive). Further, the NADPH fluorescence slope in [6] was -3.2e-05 (inactive). In assay [7], the slope was 0.00546 (inactive). Further, the call in assay [8] was inactive.
